Tests used:
[1] = compound: COc1ccccc1-c1nnc(SC2=CS(=O)(=O)c3ccccc32)o1; assay: Inhibition of recombinant Cryptococcus neoformans His-tagged IMPDH expressed in Escherichia coli BL21 (DE3) at 10 uM assessed as Kcat for substrate using IMP as fixed substrate at 500 uM and NAD as second substrate with varying concentrations of 31.25 to 1300 uM (reference value: 21.5 /s)
How it was run: (§1)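 Recombinant C. neoformans IMPDH, 100 nM final, reaction started by adding enzyme. NADH production monitored at 340 nm. Inhibitor series ran from 20 to 0.31 µM; MPA tested at 312 to 39 nM. Km and Vmax fitted to the Michaelis–Menten equation; inhibition type taken from shifts in Km and Vmax.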

[2] = compound: O=S1(=O)C=C(Sc2nnc(-c3ccccc3)o2)c2ccccc21; assay: (§2) Inhibition of recombinant Cryptococcus neoformans His-tagged IMPDH expressed in Escherichia coli BL21 (DE3) at 2.5 uM assessed as Vmax for substrate using NAD as fixed substrate at 700 uM and IMP as second substrate with varying concentrations of 25 to 800 uM (reference value: 1.5 microM/min); how it was run: as §1
[3] = compound: COc1ccccc1-c1nnc(SC2=CS(=O)(=O)c3ccccc32)o1; assay: as §2; how it was run: as §1
[4] = compound: O=S1(=O)C=C(Sc2nnc(-c3ccccc3)o2)c2ccccc21; assay: (§3) Inhibition of recombinant Cryptococcus neoformans His-tagged IMPDH expressed in Escherichia coli BL21 (DE3) at 0.3 uM assessed as Vmax for substrate using NAD as fixed substrate at 700 uM and IMP as second substrate with varying concentrations of 25 to 800 uM (reference value: 1.5 microM/min); how it was run: as §1
[5] = compound: COc1ccccc1-c1nnc(SC2=CS(=O)(=O)c3ccccc32)o1; assay: as §3; how it was run: as §1
[6] = substrate: COc1c(C)c2c(c(O)c1C/C=C(\C)CCC(=O)O)C(=O)OC2; conditions: Cryptococcus neoformans; 0.039 uM
[7] = compound: O=S1(=O)C=C(Sc2nnc(-c3ccccc3)o2)c2ccccc21; assay: (§4) Inhibition of recombinant Cryptococcus neoformans His-tagged IMPDH expressed in Escherichia coli BL21 (DE3) at 10 uM assessed as Km for substrate using IMP as fixed substrate at 500 uM and NAD as second substrate with varying concentrations of 31.25 to 1300 uM (reference value: 257.5 +/- 23 microM); how it was run: as §1
[8] = compound: COc1ccccc1-c1nnc(SC2=CS(=O)(=O)c3ccccc32)o1; assay: as §4; how it was run: as §1
[9] = substrate: COc1c(C)c2c(c(O)c1C/C=C(\C)CCC(=O)O)C(=O)OC2; conditions: Cryptococcus neoformans; 0.078 uM
[10] = substrate: COc1c(C)c2c(c(O)c1C/C=C(\C)CCC(=O)O)C(=O)OC2; conditions: Cryptococcus neoformans; 0.156 uM
[11] = compound: O=S1(=O)C=C(Sc2nnc(-c3ccccc3)o2)c2ccccc21; assay: (§5) Inhibition of recombinant Cryptococcus neoformans His-tagged IMPDH expressed in Escherichia coli BL21 (DE3) at 2.5 uM assessed as Kcat for substrate using NAD as fixed substrate at 700 uM and IMP as second substrate with varying concentrations of 25 to 800 uM (reference value: 21.5 /s); how it was run: as §1
[12] = compound: COc1ccccc1-c1nnc(SC2=CS(=O)(=O)c3ccccc32)o1; assay: as §5; how it was run: as §1
[13] = substrate: COc1c(C)c2c(c(O)c1C/C=C(\C)CCC(=O)O)C(=O)OC2; conditions: Cryptococcus neoformans; 0.156 uM; remark: listed apart in the source
[14] = compound: O=S1(=O)C=C(Sc2nnc(-c3ccccc3)o2)c2ccccc21; assay: Inhibition of recombinant Cryptococcus neoformans His-tagged IMPDH expressed in Escherichia coli BL21 (DE3) at 0.3 uM assessed as Kcat for substrate using IMP as fixed substrate at 500 uM and NAD as second substrate with varying concentrations of 31.25 to 1300 uM (reference value: 1.5 /s)
[15] = substrate: COc1c(C)c2c(c(O)c1C/C=C(\C)CCC(=O)O)C(=O)OC2; conditions: Cryptococcus neoformans; 0.039 uM; remark: listed apart in the source
[16] = compound: O=S1(=O)C=C(Sc2nnc(-c3ccccc3)o2)c2ccccc21; assay: (§6) Inhibition of recombinant Cryptococcus neoformans His-tagged IMPDH expressed in Escherichia coli BL21 (DE3) at 0.3 uM assessed as Kcat for substrate using NAD as fixed substrate at 700 uM and IMP as second substrate with varying concentrations of 25 to 800 uM (reference value: 21.5 /s); how it was run: as §1
[17] = compound: COc1ccccc1-c1nnc(SC2=CS(=O)(=O)c3ccccc32)o1; assay: as §6; how it was run: as §1
[18] = compound: O=S1(=O)C=C(Sc2nnc(-c3ccccc3)o2)c2ccccc21; assay: (§7) Inhibition of recombinant Cryptococcus neoformans His-tagged IMPDH expressed in Escherichia coli BL21 (DE3) at 2.5 uM assessed as Km for substrate using NAD as fixed substrate at 700 uM and IMP as second substrate with varying concentrations of 25 to 800 uM (reference value: 257.5 +/- 23 microM); how it was run: as §1
[19] = compound: COc1ccccc1-c1nnc(SC2=CS(=O)(=O)c3ccccc32)o1; assay: as §7; how it was run: as §1
[20] = compound: O=S1(=O)C=C(Sc2nnc(-c3ccccc3)o2)c2ccccc21; assay: (§8) Inhibition of recombinant Cryptococcus neoformans His-tagged IMPDH expressed in Escherichia coli BL21 (DE3) at 10 uM assessed as Km for substrate using NAD as fixed substrate at 700 uM and IMP as second substrate with varying concentrations of 25 to 800 uM (reference value: 257.5 +/- 23 microM); how it was run: as §1
[21] = compound: COc1ccccc1-c1nnc(SC2=CS(=O)(=O)c3ccccc32)o1; assay: as §8; how it was run: as §1
[22] = substrate: COc1c(C)c2c(c(O)c1C/C=C(\C)CCC(=O)O)C(=O)OC2; conditions: Cryptococcus neoformans; 0.039 uM; remark: listed apart in the source
[23] = compound: O=S1(=O)C=C(Sc2nnc(-c3ccccc3)o2)c2ccccc21; assay: (§9) Inhibition of recombinant Cryptococcus neoformans His-tagged IMPDH expressed in Escherichia coli BL21 (DE3) at 0.3 uM assessed as Vmax for substrate using IMP as fixed substrate at 500 uM and NAD as second substrate with varying concentrations of 31.25 to 1300 uM (reference value: 1.5 microM/min); how it was run: as §1
[24] = compound: COc1ccccc1-c1nnc(SC2=CS(=O)(=O)c3ccccc32)o1; assay: as §9; how it was run: as §1
[25] = substrate: COc1c(C)c2c(c(O)c1C/C=C(\C)CCC(=O)O)C(=O)OC2; conditions: Cryptococcus neoformans; 0.078 uM; remark: listed apart in the source
[26] = substrate: COc1c(C)c2c(c(O)c1C/C=C(\C)CCC(=O)O)C(=O)OC2; conditions: Cryptococcus neoformans; 0.039 uM; remark: listed apart in the source
[27] = substrate: COc1c(C)c2c(c(O)c1C/C=C(\C)CCC(=O)O)C(=O)OC2; conditions: Cryptococcus neoformans; 0.078 uM; remark: listed apart in the source

B1: Inosine-5'-monophosphate dehydrogenase (Cryptococcus neoformans var. neoformans serotype D (strain JEC21 /ATCC MYA-565) (Filobasidiella neoformans)), Q5KP44 (protein)
chain: MADTNPNAPPRSDSLLNPADALKYLEEYPRGDGLSLQELMDSRKNGGLTYNDFLVLPGHISFPASDVSLQSRATKNIVLNTPFLSSPMDTVTEDRMAIALALHGGLGIIHHNCSAEEQAAMVRRVKKYENGFITDPLCLGPDATVGDVLEIKAKFGFCGVPITETGAPNSKLLGIVTGRDVQFQDAETPIKSVMTTEVVTGSSPITLEKANSLLRETKKGKLPIVDSNGHLVSLVARSDLLKNQNYPYASKVPESKQLYCGAAIGTRPGDKDRLKLLAEAGLDVVVLDSSQGDSVYQIEFIKWIKQTYPKIEIIAGNVVTREQAAQLIAAGADGLRIGMGSGSICITQEVMAVGRPQGTAVYAVAEFASRFGIPCIADGGIGNIGHIAKALALGASAVMMGGLLAGTTESPGEYFYHEGKRVKVYRGMGSIEAMEHTQRGSASGKRSILNLDNAATARYFSEADAVKVAQGVSGDVADKGSINKFVPYLFTGLQHSFQDAGVKSVSELHSCARSGSLRFELRTASAQLEGGVHGLNSYTKRLFA
[1]
  kcat: 1 s⁻¹
[2]
  Vmax: 0.9 µM/min
[3]
  Vmax: 1 µM/min
[4]
  Vmax: 1.1 µM/min
[5]
  Vmax: 1.4 µM/min
[6]
  Km: 64 µM
[7]
  Km: 386 µM
[8]
  Km: 355 µM
[9]
  kcat: 0.6 s⁻¹
[10]
  Vmax: 0.26 µM/min
[11]
  kcat: 0.9 s⁻¹
[12]
  kcat: 1 s⁻¹
[13]
  Km: 37 µM
[14]
  kcat: 1.5 s⁻¹
[15]
  kcat: 0.9 s⁻¹
[16]
  kcat: 1.1 s⁻¹
[17]
  kcat: 1.4 s⁻¹
[18]
  Km: 187 µM
[19]
  Km: 165 µM
[20]
  Km: 316 µM
[21]
  Km: 258 µM
[22]
  Vmax: 1.1 µM/min
[23]
  Vmax: 1.5 µM/min
[24]
  Vmax: 1.5 µM/min
[25]
  Vmax: 0.6 µM/min
[26]
  kcat: 1.1 s⁻¹
[27]
  kcat: 0.6 s⁻¹

From ChEMBL document CHEMBL4265991
